ChEMBL document CHEMBL4706770, “SD-91 as A Potent and Selective STAT3 Degrader Capable of Achieving Complete and Long-Lasting Tumor Regression” (ACS Med Chem Lett, 2021)
Calls of active or inactive are those of the source. The rule behind the calls is not given here.

Legend:
[1] = biological target: T1, Signal transducer and activator of transcription 5A (Homo sapiens, UniProt P42229); assay: Binding affinity to human recombinant STAT5A assessed as dissociation constant incubated for 15 mins by biolayer interferometry
T1 sequence (P42229 whole entry): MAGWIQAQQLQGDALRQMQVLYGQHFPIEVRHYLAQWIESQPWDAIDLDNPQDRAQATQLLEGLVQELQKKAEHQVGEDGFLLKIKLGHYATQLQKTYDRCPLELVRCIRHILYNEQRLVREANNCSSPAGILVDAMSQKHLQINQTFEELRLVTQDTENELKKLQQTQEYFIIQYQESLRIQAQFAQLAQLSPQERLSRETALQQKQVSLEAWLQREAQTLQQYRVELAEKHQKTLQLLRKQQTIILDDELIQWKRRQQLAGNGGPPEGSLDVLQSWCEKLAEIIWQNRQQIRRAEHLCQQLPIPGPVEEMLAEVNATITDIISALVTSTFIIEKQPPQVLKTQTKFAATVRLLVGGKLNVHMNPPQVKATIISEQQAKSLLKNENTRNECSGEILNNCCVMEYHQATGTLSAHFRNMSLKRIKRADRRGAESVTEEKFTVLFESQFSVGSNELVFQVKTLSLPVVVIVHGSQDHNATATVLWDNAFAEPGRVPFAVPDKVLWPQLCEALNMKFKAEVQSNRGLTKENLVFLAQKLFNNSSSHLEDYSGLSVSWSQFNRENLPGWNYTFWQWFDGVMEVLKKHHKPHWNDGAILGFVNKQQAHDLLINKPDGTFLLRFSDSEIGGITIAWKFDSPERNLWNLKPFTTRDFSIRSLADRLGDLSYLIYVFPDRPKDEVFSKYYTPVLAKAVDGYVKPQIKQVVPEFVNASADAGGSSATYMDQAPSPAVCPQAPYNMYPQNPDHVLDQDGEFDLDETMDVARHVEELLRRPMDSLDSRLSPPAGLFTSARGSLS
Outline: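 Biolayer interferometry with recombinant human STAT1, STAT2, STAT3, STAT4, STAT5A, STAT5B or STAT6 proteins containing their SH2 domain. Compound run in 2× serial dilutions from 200 nM. Kd taken from steady-state fitting of equilibrium responses against concentration using a 1:1 binding model.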

[2] = Toxicity in SCID mouse xenografted with human MOLM16 cells assessed as toxic effects at 25 to 50 mg/kg, iv for 65 days; assay type: organism-based; conditions: in vivo, 1560 h, dose 25-50 mg/kg, time 65 day
Outline: (§1)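 SCID mice bearing MOLM-16 xenografts dosed intravenously at 25 or 50 mg/kg on a weekly schedule; vehicle 10% PEG400/90% PBS; body weight and tumor volume measured every 2 days; signs of toxicity monitored during and after treatment.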

[3] = Toxicity in SCID mouse xenografted with human MOLM16 cells assessed as body weight loss at 25 to 50 mg/kg, iv for 65 days; assay type: organism-based; conditions: in vivo, 1560 h, dose 25-50 mg/kg, time 65 day; outline: as §1
[4] = Stability of the compound in complete cell culture medium measured upto 100 hrs by LC/MS/MS analysis; assay type: physicochemical
Outline: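 Compound incubated at 37 °C in the cell culture media used for cellular assays; percentages of parent and conversion products determined at time points up to 96 h.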

[5] = biological target: Protein cereblon/Signal transducer and activator of transcription 2 (Homo sapiens) (UniProt Q96SW2+P52630); assay: Protac activity at CRBN/STAT2 in human SUP-M2 cells […] at 0.25 to 100 uM incubated for 4 hrs by Western blot analysis; assay type: cell-based; conditions: SUPM2, dose lower 0.25 µM
[6] = biological target: Protein cereblon/Signal transducer and activator of transcription 1-alpha/beta (Homo sapiens) (UniProt P42224+Q96SW2); assay: Protac activity at CRBN/STAT1 in human SUP-M2 cells […] at 0.25 to 100 uM incubated for 4 hrs by Western blot analysis; assay type: cell-based; conditions: SUPM2, dose lower 0.25 µM
[7] = Drug uptake in SCID mouse xenografted with human MOLM16 cells assessed as (2-(((5S,8S,10aR)-8-(((S)-5-amino-1-(benzhydrylamino)-1,5-dioxopentan-2-yl)carbamoyl)-3-(8-(2-(2,6-dioxopiperidin-3-yl)-1-oxoisoindolin-4-yl)oct-7-yno yl)-6-oxodecahydropyrrolo[1,2-a][1,5]diazocin-5-yl)carbamoyl)-1H-indole-5-carbonyl)phosphonic acid level in tumor tissue at 50 mg/kg, iv measured after 6 hrs by LC-MS/MS; assay type: ADME, organism-based; conditions: in vivo
Outline: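 SCID mice bearing MOLM-16 xenografts given a single iv dose of 50 mg/kg. Concentrations of parent and hydrolysis product measured in plasma (ng/mL) and tumor tissue (ng/g) at 1, 6 and 24 h.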

[8] = (§2) Drug metabolism buffer pH 4 assessed as conversion to 5-amino-4-(4-(8-((5S,8S,10aR)-8-((S)-5-amino-1-(benzhydrylamino)-1,5-dioxopentan-2-ylcarbamoyl)-6-oxo-5-(5-(phosphonocarbonyl)-1H-indole-2-carboxamido)octahydropyrrolo[1,2-a][1,5]diazocin-3(4H)-yl)-8-oxooct-1-ynyl)-1-oxoisoindolin-2-yl)-5-oxopentanoic acid measured upto 100 hrs by LC/MS/MS analysis; conditions: time hrs <=100
Outline: (§3)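 Parent compound incubated in buffer at pH 4 or pH 8, at room temperature or 37 °C. Percentages of the parent, the hydrolysis product and the glutarimide ring-opened product followed over time, up to 96 h.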

[9] = as §2, with “pH 8” for “pH 4”; conditions: time hrs <=100; outline: as §3

Chain of Protein cereblon/Signal transducer and activator of transcription 2 (Homo sapiens) (P52630 whole entry, looked up): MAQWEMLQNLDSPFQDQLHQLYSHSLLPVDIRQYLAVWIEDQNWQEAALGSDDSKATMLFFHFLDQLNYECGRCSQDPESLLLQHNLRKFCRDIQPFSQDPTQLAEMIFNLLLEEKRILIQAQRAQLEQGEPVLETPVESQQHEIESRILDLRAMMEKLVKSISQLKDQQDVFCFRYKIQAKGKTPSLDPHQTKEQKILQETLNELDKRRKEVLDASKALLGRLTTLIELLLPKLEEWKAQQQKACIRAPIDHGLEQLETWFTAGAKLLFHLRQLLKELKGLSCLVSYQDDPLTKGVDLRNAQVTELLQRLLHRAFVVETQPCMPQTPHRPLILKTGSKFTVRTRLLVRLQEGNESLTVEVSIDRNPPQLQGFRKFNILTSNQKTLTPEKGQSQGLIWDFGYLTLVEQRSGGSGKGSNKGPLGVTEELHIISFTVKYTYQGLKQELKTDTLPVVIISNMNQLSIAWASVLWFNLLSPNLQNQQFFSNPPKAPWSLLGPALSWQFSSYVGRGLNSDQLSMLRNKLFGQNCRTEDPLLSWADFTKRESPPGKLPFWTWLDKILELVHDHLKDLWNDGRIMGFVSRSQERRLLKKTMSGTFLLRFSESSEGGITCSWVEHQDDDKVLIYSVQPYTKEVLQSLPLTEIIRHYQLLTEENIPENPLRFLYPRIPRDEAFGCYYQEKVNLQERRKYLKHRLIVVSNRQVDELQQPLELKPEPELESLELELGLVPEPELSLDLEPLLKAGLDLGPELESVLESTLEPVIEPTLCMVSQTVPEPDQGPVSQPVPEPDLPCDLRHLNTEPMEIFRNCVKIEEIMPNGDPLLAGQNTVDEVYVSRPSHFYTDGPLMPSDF
Chain of Protein cereblon/Signal transducer and activator of transcription 2 (Homo sapiens) (Q96SW2 whole entry, looked up): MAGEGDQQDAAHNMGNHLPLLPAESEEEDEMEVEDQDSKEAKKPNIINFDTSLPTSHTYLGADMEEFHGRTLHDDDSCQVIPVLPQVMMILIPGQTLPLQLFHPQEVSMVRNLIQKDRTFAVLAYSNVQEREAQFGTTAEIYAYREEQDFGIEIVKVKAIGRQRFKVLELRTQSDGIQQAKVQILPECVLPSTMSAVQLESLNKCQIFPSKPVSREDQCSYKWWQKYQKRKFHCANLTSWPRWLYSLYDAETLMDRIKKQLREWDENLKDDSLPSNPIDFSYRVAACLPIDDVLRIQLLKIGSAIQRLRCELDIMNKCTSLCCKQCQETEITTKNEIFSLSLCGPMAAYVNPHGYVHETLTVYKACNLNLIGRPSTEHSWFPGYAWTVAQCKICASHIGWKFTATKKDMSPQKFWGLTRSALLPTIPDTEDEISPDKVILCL

| Compound | Kd [1] [nM] | Activity [2] | Activity [3] | Stabilty [4] | Activity [5] | Activity [6] | Drug uptake [7] [ng/g] | Drug metabolism [8] | Drug metabolism [9] |
| --- | --- | --- | --- | --- | --- | --- | --- | --- | --- |
| NC(=O)CC[C@H](NC(=O)[C@@H]1CC[C@@H]2CCN(C(=O)CCCCCC#Cc3cccc4c3CN(C3CCC(=O)NC3=O)C4=O)C[C@H](NC(=O)c3cc4cc(C(=O)P(=O)(O)O)ccc4[nH]3)C(=O)N21)C(=O)NC(c1ccccc1)c1ccccc1 (some centres undefined) | > 10 | Non-Toxic | Non-Toxic | Stable | – | – | – | – | – |
| NC(=O)CC[C@H](NC(=O)[C@@H]1CC[C@@H]2CCN(C(=O)CCCCCC#Cc3cccc4c3CN(C3CCC(=O)NC3=O)C4=O)C[C@H](NC(=O)c3cc4cc(C(F)(F)P(=O)(O)O)ccc4[nH]3)C(=O)N21)C(=O)NC(c1ccccc1)c1ccccc1 (some centres undefined) | – | – | – | – | inactive | inactive | 1750 | Metabolite not detected | Metabolite detected |
